Assay results published in ChEMBL document CHEMBL4732044, “Discovery of a promising agent IQZ23 for the treatment of obesity and related metabolic disorders” (Eur J Med Chem, 2020).
Active and inactive are the calls of the source. The rule behind the calls is not given here.

Experiments:
[1] = test system: C2C12; assay: Activation of AMPK pathway in mouse C2C12 cells assessed as increase in glucose uptake at 1 uM after 6 hrs in presence of insulin by 2-NBDG/Hoechst 33342 staining based Confocal microscopic method; type: cell-based; details: filed as activator
Method in brief: (§1)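 C2C12 myoblasts kept in DMEM with 10% FBS and 1% penicillin/streptomycin at 37 °C under 5% CO2.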

[2] = test system: 3T3-L1; assay: Activation of AMPK pathway in mouse 3T3-L1 cells assessed as increase in […] mRNA expression at 1 uM after 24 hrs by RT-qPCR analysis; type: cell-based; details: filed as activator
[3] = Clearance in Sprague-Dawley rat at 2 mg/kg, iv up to 24 hrs by LC-MS/MS analysis; details: in vivo
[4] = test system: 3T3-L1; assay: Lipid lowering activity in mouse 3T3-L1 cells assessed as adipogenic cocktail-induced triglyceride levels at 1 uM by GPO-POD assay; type: functional, cell-based; details: time day <=6
Method in brief: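 Confluent 3T3-L1 cells were treated from day 0 in cocktail (IBMX, dexamethasone, insulin) for 3 days, then re-dosed in insulin medium for 3 more days. For dose–response, concentrations were 0–10 µM (0.01, 0.1, 0.3, 1, 3, 10). On day 6, cells were lysed in 0.2% Triton X-100 and TG was measured by GPO-POD and normalized to BCA protein as % of control. EC50 was fitted from the dose–response. N = 4.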

[5] = test system: 3T3-L1; assay: Lipid lowering activity in mouse 3T3-L1 cells assessed as adipogenic cocktail-induced triglyceride levels at 1 uM after 3 days by GPO-POD assay relative to control; type: functional; details: time 3 day
Method in brief: (§2)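 3T3-L1 cells were differentiated (cocktail on days 0–3, insulin thereafter) with 1 µM compound present during defined windows (days 0–3, 3–6, 6–9, or 0–3/0–6/0–9). TG was measured at day 9 by GPO-POD after Triton X-100 lysis and sonication. TG was normalized to BCA protein and expressed as % of differentiated control.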

[6] = test system: 3T3-L1; assay: Lipid lowering activity in mouse 3T3-L1 cells assessed as adipogenic cocktail-induced triglyceride levels at 1 uM after 6 to 9 days by GPO-POD assay relative to control; type: functional; details: time 6-9 day; method in brief: as §2
[7] = test system: 3T3-L1; assay: Lipid lowering activity in mouse 3T3-L1 cells assessed as adipogenic cocktail-induced triglyceride levels at 1 uM up to 9 days by GPO-POD assay relative to control; type: functional, cell-based; details: time day <=9; method in brief: as §2
[8] = test system: 3T3-L1; assay: Inhibition of mouse 3T3-L1 cells adipocyte differentiation assessed as reduction in adipogenic cocktail-induced PPARgamma protein expression at 0.3 to 1 uM after 24 hrs by Western blot analysis; type: functional, cell-based; details: dose 0.3-1 µM
Method in brief: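 3T3-L1 preadipocytes were exposed to adipogenic cocktail with compound (0.3 or 1 µM) and harvested on day 1. Lysates were resolved by SDS-PAGE, immunoblotted (primary antibody overnight at 4 °C, HRP secondary) and quantified by densitometry normalized to actin.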

[9] = test system: 3T3-L1; assay: Inhibition of mouse 3T3-L1 cells adipocyte differentiation assessed as reduction in adipogenic cocktail-induced ACC protein expression at 0.3 to 1 uM after 6 days by Western blot analysis; type: functional, cell-based; details: dose 0.3-1 µM, time 6.0 day
Method in brief: (§3)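 3T3-L1 preadipocytes were differentiated with cocktail for 3 days, then insulin medium for 3 days, with compound (0.3 or 1 µM) present throughout. Cells were harvested on day 6 and proteins measured by Western blot, with densitometry normalized to actin.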

[10] = test system: 3T3-L1; assay: Inhibition of mouse 3T3-L1 cells adipocyte differentiation assessed as reduction in adipogenic cocktail-induced SCD1 protein expression at 0.3 to 1 uM after 6 days by Western blot analysis; type: functional, cell-based; details: dose 0.3-1 µM, time 6.0 day; method in brief: as §3
[11] = test system: C2C12; assay: Activation of AMPK pathway in mouse C2C12 cells assessed as increase in glucose uptake at 0.3 to 1 uM after 6 hrs in presence of insulin by 2-NBDG/Hoechst 33342 staining based Confocal microscopic method; type: cell-based; details: filed as activator, dose 0.3-1 µM; method in brief: as §1
[12] = test system: 3T3-L1; assay: Activation of AMPK pathway in mouse 3T3-L1 cells assessed as increase in CPT1beta mRNA expression at 0.3 to 1 uM after 24 hrs by RT-qPCR analysis; type: cell-based; details: filed as activator, dose 0.3-1 µM
[13] = test system: Mus musculus; assay: Antiobesity activity in high fat diet-induced obese C57BL/6J mouse model assessed as decrease in size of adipocytes at 20 mg/kg, ip administered for every other days for 6 weeks by H and E staining based assay; type: functional, organism-based
[14] = test system: Mus musculus; assay: Antiobesity activity in high fat diet-induced obese C57BL/6J mouse model assessed as decrease in calorie intake at 20 mg/kg, ip administered for every other days for 6 weeks; type: functional, organism-based
Method in brief: (§4)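 Male C57BL/6J mice (7–8 weeks) fed HFC diet (60% fat, 1% cholesterol) for up to 14 weeks. From week 9, given 20 mg/kg i.p. every other day for 6 weeks in saline with 10% ethanol and 10% castor oil, or vehicle. Body weight and food intake recorded daily. At end, mice fasted 6 h, anesthetized, and blood collected into EDTA. Plasma chemistry run on an auto-analyzer; insulin by ultra-sensitive ELISA.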

[15] = Toxicity in ip dosed C57BL/6J mouse administered for every other days for 6 weeks; type: organism-based; details: in vivo
Method in brief: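 Male C57BL/6J mice (7–8 weeks) were fed an HFC diet (60% fat, 1% cholesterol) from week 1 and given 20 mg/kg i.p. every other day for 6 weeks from week 9, in saline with 10% ethanol and 10% castor oil, against a vehicle group. At the end, after a 6 h fast under ketamine/xylazine, plasma was taken for auto-analyzer ALT, AST, TBIL, ALB, BUN and creatinine, and tissues were weighed.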

[16] = test system: Mus musculus; assay: Anti-hyperglycemic activity in high fat diet-induced obese C57BL/6J mouse model assessed as decrease in blood glucose level at 20 mg/kg, ip; type: functional, organism-based; details: time hrs <=24, TDE = time-dependent effect
Method in brief: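 C57BL/6J mice fed HFC diet (60% fat, 1% cholesterol). Single i.p. injection of saline or compound at 20 mg/kg. Blood glucose measured with a glucose monitor at 0, 0.5, 1, 2, 4, 8, 12 and 24 h.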

[17] = Half life in Sprague-Dawley rat at 2 mg/kg, iv up to 24 hrs by LC-MS/MS analysis; type: ADME, organism-based; details: in vivo
Method in brief: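 Male SD rats (180–220 g, n = 3) received compound in ethanol/saline (5:95), either intravenously at 2 mg/kg or intragastrically at 5 mg/kg. Plasma was sampled at 0, 0.5, 1, 2, 4, 8, 12 and 24 h. Concentrations were measured by LC-MS/MS, and PK parameters were calculated from the concentration–time data.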

[18] = test system: Mus musculus; assay: Antiobesity activity in high fat diet-induced obese C57BL/6J mouse model assessed as albumin level at 20 mg/kg, ip administered for every other days for 6 weeks by auto-analyzer method (reference value: 38.7 […]); type: functional; method in brief: as §4
[19] = test system: Mus musculus; assay: Antiobesity activity in high fat diet-induced obese C57BL/6J mouse model assessed as free fatty acid level at 20 mg/kg, ip administered for every other days for 6 weeks by auto-analyzer method (reference value: 1668.5 +/- 144.6 uM); type: functional; method in brief: as §4
[20] = test system: Mus musculus; assay: Antiobesity activity in high fat diet-induced obese C57BL/6J mouse model assessed as insulin level at 20 mg/kg, ip administered for every other days for 6 weeks by ELISA (reference value: 3.5 +/- 0.6 ng/ml); type: functional; method in brief: as §4
[21] = test system: Mus musculus; assay: Antiobesity activity in high fat diet-induced obese C57BL/6J mouse model assessed as LDL cholesterol level at 20 mg/kg, ip administered for every other days for 6 weeks by auto-analyzer method (reference value: 0.9 +/- 0.4 mM); type: functional; method in brief: as §4

## CN(C)CCCNc1nc(-c2[nH]c3ccccc3c2C=O)nc2ccccc12
[1]
  Activity: Active
[2]
  Activity: Active
[3]
  clearance: 125 mL/min/kg

## COc1ccc2[nH]c(-c3nc(NCCCCN4CCCC4)c4ccccc4n3)c(C=O)c2c1
[4]
  Activity: Dose-dependent effect
[5]
  Activity: 74.2%
[6]
  Activity: 35.3%
[7]
  Activity: Active
[8]
  inhibition: Active
[9]
  inhibition: Active
[10]
  inhibition: Active
[11]
  Activity: Active
[12]
  Activity: Active
[13]
  Activity: Active
[14]
  Activity: inactive
[15]
  LD50 at 1008 h: 500 mg/kg
[16]
  Activity: Tde
[17]
  half-life: 4.4 h
[18]
  Activity: 30.4 g/L
[19]
  Activity: 694.4 µM
[20]
  Activity: 2.2 ng/mL
[21]
  Activity: 0.81 mM
